# Screening results: PubChem, several laboratories
# Runt-CBFb FRET: blocks binding of human RUNX1 Runt domain to CBFb; inhibition, % at 20 µM; Cerulean-Runt/Venus-CBFb FRET ratio 530/480, 1 h; AID 1496; 220,000 tested, 0.46% active; Q01196+Q13951;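 active means inhibition over about 50% at 20 µM in the single-dose screen, limit read from the data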;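 further: 0% = DMSO wells and 100% = excess unlabeled CBFb competitor control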
# Target sequence (Q01196 whole entry, looked up, the tested form may be a part): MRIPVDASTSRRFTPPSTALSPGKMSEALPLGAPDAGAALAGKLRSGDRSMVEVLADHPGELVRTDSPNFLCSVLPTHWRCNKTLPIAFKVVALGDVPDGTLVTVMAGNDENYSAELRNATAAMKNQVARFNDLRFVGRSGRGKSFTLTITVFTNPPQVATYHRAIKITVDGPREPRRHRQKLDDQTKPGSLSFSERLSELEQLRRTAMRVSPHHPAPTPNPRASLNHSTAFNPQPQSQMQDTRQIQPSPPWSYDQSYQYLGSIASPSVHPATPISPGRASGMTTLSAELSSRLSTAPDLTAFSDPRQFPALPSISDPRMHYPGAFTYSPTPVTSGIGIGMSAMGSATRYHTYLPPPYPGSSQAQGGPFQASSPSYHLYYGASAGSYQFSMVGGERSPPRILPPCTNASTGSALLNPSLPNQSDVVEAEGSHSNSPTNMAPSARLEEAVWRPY
# Target sequence (Q13951 whole entry, looked up, the tested form may be a part): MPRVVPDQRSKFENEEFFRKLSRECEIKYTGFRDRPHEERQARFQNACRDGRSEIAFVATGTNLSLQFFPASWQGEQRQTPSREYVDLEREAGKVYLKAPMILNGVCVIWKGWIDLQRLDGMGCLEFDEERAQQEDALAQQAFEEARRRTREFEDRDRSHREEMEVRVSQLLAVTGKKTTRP
#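 Buffer or medium: Tris pH 7.5 buffer with BSA. Assay system: Cerulean-labeled Runt domain protein. Amount: each fluorescent fusion protein 100 nM. Read-out basis: loss of energy transfer signal. Incubation: 1 h compound exposure, room temperature. Probe or stimulus: Venus-CBFb binding partner, 100 nM. Detection: FRET, excitation 422 nm, emission at 530 and 480 nm.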
# Runt-SMMHC FRET: inhibitors of human RUNX1 Runt domain binding to CBFb-SMMHC | Q01196+Q13951 | Cerulean-Runt/Venus-CBFb-SMMHC FRET ratio 530/480, 1 h | inhibition, % at 20 µM | 220,000 tested, 0.74% active;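 active means mean inhibition across duplicate retests at 20 µM reaching about 50%, limit read from the data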;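 further: 0% = DMSO wells and 100% = wells with excess untagged CBFb-SMMHC; inhibitors lower the FRET ratio by blocking Runt binding to CBFb-SMMHC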
# RanGTP-Impb inh: inhibitors of RanGTP-importin-beta interaction, primary screen, biochemical, FRET, CFP-Ran, YFP-importin-beta, homogeneous; cell-free CFP-Ran/YFP-importin-beta FRET ratio; inhibition, % (concentration not given with the values); 300,000 tested, 1.1% active; AID 2216;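 active means more than half of the replicate wells show a fall in the fluorescence ratio signal beyond about 16%, limit read from the data, passing the limit was not always enough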;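 further: 0% = DMSO wells and 100% = Ran loaded with GDP instead of GTP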
# Hck-Nef inh: human Hck-Nef kinase inhibition | Recombinant Hck-YEEI plus Nef, Z-Lyte FRET kinase assay | inhibition, % at 20 µM | 220,000 tested, 0.68% active | AID 463187;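 active means Hck-Nef kinase inhibition above about 50%, limit read from the data; inactive means inhibition below that limit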;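 further: 0% = DMSO with Hck plus Nef and 100% = Hck alone without Nef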
# Hck-Nef confirm: Hck-Nef kinase inhibition, confirmation; shares compounds with Hck-Nef inh; Recombinant Hck-YEEI:Nef, Z-Lyte FRET kinase assay; calls only at 10 µM; 1,300 tested, 28% active; AID 463188;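 active means average inhibition of at least 50%, with Z-scores no higher than 3 in both the phospho-tyrosine peptide and fluorescence counterscreens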
# Active calls of the source: *; i = inactive; ? = inconclusive; . = no result shown; + = active, no number. A selection: hits, their analogues and other compounds. The true share with any hit is near 1.7%.
SMILES,Runt-CBFb FRET,Runt-SMMHC FRET,RanGTP-Impb inh,Hck-Nef inh,Hck-Nef confirm
CC(=O)Nc1ccc(C23CC4CC(CC(C4)C2)C3)cc1,.,.,26*,.,.
Cc1snc(SCC(=O)c2ccc([N+](=O)[O-])cc2)c1C#N,21,60*,.,-56,.
C/C(=N/NC(=O)NC12CC3CC(CC(C3)C1)C2)c1ccccc1,.,.,0,.,.
CCCOc1ccccc1C(=O)N1CCNC(=O)C1CC(=O)OC(C)C (centres undefined),.,.,7,.,.
O=C(NNC(=S)Nc1ccccc1)C1CCCCC1,1,0,178*,-1,.
N#CC1=C(N)Oc2cc(N)ccc2C1c1cccc(Br)c1 (centres undefined),.,.,55*,.,.
CC1=NN(C(C#N)c2ccc(F)cc2)C(C)(C)C1 (centres undefined),-1,-4,0,2,.
N/C(=N\N=C\c1ccnc2ccccc12)SC1CC(=O)N(c2ccc(Br)cc2)C1=O (centres undefined),-5,-7,-4,66*,+
COc1ccc(C(=O)N=c2sc3ccccc3n2C)cc1,2,2,2,25,.
O=C(Cn1cnc2scc(-c3cccc([N+](=O)[O-])c3)c2c1=O)NCc1ccco1,2,-4,-1,54*,.
Cc1sc2ncn(CC(=O)NCc3ccco3)c(=O)c2c1-c1ccc(F)cc1,15,13,8,28,.
O=C1/C(=C\c2ccco2)SC(=S)N1C1CCS(=O)(=O)C1 (centres undefined),30,-2,-2,69*,i
NC(=S)N=Nc1c(O)n(CC(=O)Nc2ccccc2)c2ccccc12,.,.,-3,.,.
O=C(N/N=C/c1ccc(-c2ccc(Cl)c(C(=O)O)c2)o1)c1cc2c(ccc3ccccc32)o1,13,80*,8,72*,+
O=C(CSc1nnc(NC(=O)C2CC2)s1)NCc1ccccc1,.,.,-2,.,.
COc1ccc(Nc2ccnc(Nc3ccc(OC)cc3)n2)cc1,-3,2,5,88*,+
COc1ccc(C2=CC3=C(Br)C(=O)C(C)(O)C(=O)C3=CO2)cc1 (centres undefined),-4,2,-2,95*,+
COc1ccc2c(c1)CCc1c(C(=O)Nc3ccn(Cc4ccc(C)cc4)n3)noc1-2,-2,-4,-5,5,.
CCOCCCn1c(=N)c(C(=O)NCCN2CCOCC2)cc2c(=O)n3cccc(C)c3nc21,.,.,.,133*,.
COc1cc(C(=O)Nc2ccccc2C(=O)Nc2ccccn2)cc(OC)c1OC,.,.,5,.,.
Cc1ccc(OCC(=O)N2c3ccccc3CC2C)c([N+](=O)[O-])n1 (centres undefined),3,1,0,20,.
CCOc1ccc(-c2nnc(NC(=O)C3CCCC3)o2)cc1,.,.,0,.,.
Cc1ccc(-c2csc(Nc3ccc(C(=O)O)cc3)[n+]2Cc2ccccc2)cc1,-6,-16,6,85*,+
NC(=S)Cc1nc(-c2ccccc2)cs1,0,-4,30*,10,.
CCCCCNc1nc2sc3c(c2c(=O)n1-c1cccc(Cl)c1)CCN(C)C3,44,103*,44*,6,.
SMILES,Runt-CBFb FRET,Runt-SMMHC FRET,RanGTP-Impb inh,Hck-Nef inh,Hck-Nef confirm
COCCNC(=O)C(c1ccc(F)cc1)N(C(=O)CCC(=O)Nc1ccccn1)c1ccc(C)cc1 (centres undefined),.,.,4,.,.
COc1ccc(N2C(=O)CC(S/C(N)=N/N=C/c3ccnc4ccccc34)C2=O)cc1 (centres undefined),-4,-7,-2,31,.
C=C(C)CSc1nc2sc3c(c2c(=O)n1-c1ccccc1)CCN(C)C3,.,.,8,.,.
Cc1cccn2c(=O)c3cc(C(=O)N4CCN(C(=O)c5ccco5)CC4)n(C)c3nc12,4,19,-2,41,.
CC(C)(C)n1nc(-c2ccc(Cl)cc2)c2c(N)ncnc21,-6,-4,?,105*,+
CCn1c(C)cc2c(c1=O)C(c1ccccc1)C(C(=O)OC)=C(N)O2 (centres undefined),-2,1,42*,3,.
COc1ccc(CCC(=O)Nc2sccc2C#N)cc1,1,-4,1,59*,.
CC[C@H](CO)Nc1nc(Nc2cccc(Cl)c2)c2ncn(C(C)C)c2n1,2,-2,-1,110*,+
COc1ccccc1N1CCN(C(=O)CCCNC(=O)Cn2cnc3sc(C)c(C)c3c2=O)CC1,.,.,1,.,.
CCCCC1=CC2=CC(=O)C(C)(OC(=O)CCc3ccccc3)C(=O)C2=CO1 (centres undefined),3,48,-18,67*,+
CC(=O)c1ccc(S(=O)(=O)NC2CC(=O)N(c3ccc(Cl)cc3)C2)cc1 (centres undefined),.,.,-2,.,.
COc1cc(/C=C/C(=O)OCC(=O)Nc2sc3c(c2C#N)CCC(C)C3)ccc1OCC#N (centres undefined),2,-5,-2,51*,i
CCN1C(=O)CSc2ccc(C(=O)NCc3ccco3)cc21,1,7,23*,-2,.
COc1ccc(S(=O)(=O)Nc2cc3c(cc2C(C)=O)OCO3)cc1,.,.,0,54*,i
COc1ccc(-n2c(N)cc(=O)[nH]c2=O)cc1,0,0,6,52*,i
O=C(COc1ccc(/C=N/NC(=O)c2cc3ccccc3o2)cc1Br)Nc1ccccc1,-2,-17,2,79*,+
CCOc1ccc(NC(=S)NC(=O)c2cncc(Br)c2)cc1,.,.,-2,.,.
CN(CCN(C)C(C)(C)C)C(=O)C(c1ccccc1)c1ccccc1,1,-1,2,-2,.
CC(C)[C@H](CO)N(Cc1cccc(F)c1)c1nc(Nc2cccc(Cl)c2)c2ncn(C(C)C)c2n1,2,3,0,68*,+
CCN(CC)CCNc1c2c(c(C#N)c3nc4ccccc4n13)CCCC2,30,61*,?,21,.
COc1cc(NC(=O)c2cccc(Br)c2)nc(OC)n1,1,-1,8,22,.
CC(=O)OCC1=C(C(=O)O)N2C(=O)C(NC(=O)c3ccc(COc4c(C)cccc4Cl)o3)C2SC1 (centres undefined),-3,0,0,77*,i
N#CC1=C(N)Oc2cc(N)ccc2C1C1CC=CCC1 (centres undefined),42,41,141*,2,.
Cc1ccc(-c2nc3cccnc3o2)cc1NC(=O)COc1ccc(Cl)cc1C,0,-2,1,62*,i
O=C(CSc1nnc(NC(=O)c2ccc(F)cc2)s1)NC1CC1,.,.,-7,.,.
CC(=O)Nc1ccc(NC(=O)CSc2nc3nc(-c4cccs4)cc(C(F)(F)F)c3c(=O)[nH]2)cc1,5,-1,-6,27,.
COc1c(C)cc(Br)cc1C(=O)NC(=S)NCc1ccco1,.,.,4,.,.
